PMC10925177 (bioRxiv, 2024)

Assays:
G9a mRNA = experiment: RT-qPCR of G9a mRNA in H1299 cells; type: cell-based; conditions: 3 μM, 24 h, normalized to DMSO
In short: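 H1299 cells were treated with DMSO or test compound at 3 μM for 24 h. Total RNA was extracted and reverse-transcribed to cDNA. qPCR used gene-specific primers for G9a and GLP, and a GAPDH primer set was included.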

PRMT7 [1] = target: T1, PRMT7 (Homo sapiens, UniProt Q9NVM4); experiment: Western blot of PRMT7 protein level in 22Rv1 cells; type: cell-based; conditions: indicated concentration, 24 h, WB
T1 sequence (Q9NVM4 1-692): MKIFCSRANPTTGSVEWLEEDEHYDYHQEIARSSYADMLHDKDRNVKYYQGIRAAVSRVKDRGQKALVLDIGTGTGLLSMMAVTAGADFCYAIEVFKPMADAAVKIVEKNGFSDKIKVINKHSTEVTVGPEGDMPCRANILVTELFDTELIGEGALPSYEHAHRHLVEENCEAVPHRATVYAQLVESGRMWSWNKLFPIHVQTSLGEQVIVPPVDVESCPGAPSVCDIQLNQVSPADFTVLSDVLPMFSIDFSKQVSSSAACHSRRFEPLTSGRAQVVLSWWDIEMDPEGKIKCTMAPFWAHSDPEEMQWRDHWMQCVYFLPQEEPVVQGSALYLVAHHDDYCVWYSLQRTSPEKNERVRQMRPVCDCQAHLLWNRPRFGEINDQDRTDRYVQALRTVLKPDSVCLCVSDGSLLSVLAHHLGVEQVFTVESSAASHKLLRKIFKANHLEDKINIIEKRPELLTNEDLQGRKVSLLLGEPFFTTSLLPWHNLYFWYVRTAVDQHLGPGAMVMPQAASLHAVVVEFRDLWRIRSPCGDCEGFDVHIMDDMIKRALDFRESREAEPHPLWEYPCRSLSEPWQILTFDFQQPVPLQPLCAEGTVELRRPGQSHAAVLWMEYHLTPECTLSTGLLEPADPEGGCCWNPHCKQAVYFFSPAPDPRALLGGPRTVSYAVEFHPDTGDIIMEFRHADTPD
In short: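 22Rv1 cells were treated with the test compound at the indicated concentrations for 24 h. Cells were lysed in RIPA containing protease inhibitor cocktail, and protein was resolved by SDS-PAGE and transferred to PVDF. Primary antibody was applied overnight at 4 °C, with β-actin as loading control. Blots are representative of two independent experiments.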

PNT2 cells = experiment: Cell viability assay; type: cell-based, human; conditions: 5 days, WST-8 (CCK-8)
In short: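 PNT2 cells were grown at 37 °C in 5% CO2 and treated with serial dilutions of the test compound. The general protocol gives a treatment span of 5–8 days. Viability was measured by CCK-8 (WST-8) absorbance at 450 nm, with 690 nm as reference. IC50 was calculated by curve fitting.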

PRMT7 [2] = target: T1, PRMT7; experiment: Radioactive methyltransferase assay, PRMT7; type: biochemical; conditions: 10 μM compound
In short: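 The selectivity screen covered 21 protein methyltransferases in radioisotope-based MT HotSpot methyltransferase assays run by a contract laboratory. Test compound was at 10 μM. Each assay was run in duplicate and reported as mean ± SD of the two replicates.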

22Rv1 cells = experiment: Clonogenicity assay in 22Rv1 cells; type: cell-based; conditions: 8 days treatment, crystal violet
In short: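 22Rv1 cells were seeded at 50,000 per well in 6-well plates. They were treated continuously with the test compound at the indicated concentrations for 8 days, then stained with 0.5% crystal violet. Three independent biological experiments were run.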

EZH2 = EZH2 (Homo sapiens, UniProt Q15910); experiment: Western blot of EZH2 protein level in 22Rv1 cells; type: cell-based; conditions: indicated concentration, 24 h, WB
Sequence of EZH2 (Q15910 whole entry): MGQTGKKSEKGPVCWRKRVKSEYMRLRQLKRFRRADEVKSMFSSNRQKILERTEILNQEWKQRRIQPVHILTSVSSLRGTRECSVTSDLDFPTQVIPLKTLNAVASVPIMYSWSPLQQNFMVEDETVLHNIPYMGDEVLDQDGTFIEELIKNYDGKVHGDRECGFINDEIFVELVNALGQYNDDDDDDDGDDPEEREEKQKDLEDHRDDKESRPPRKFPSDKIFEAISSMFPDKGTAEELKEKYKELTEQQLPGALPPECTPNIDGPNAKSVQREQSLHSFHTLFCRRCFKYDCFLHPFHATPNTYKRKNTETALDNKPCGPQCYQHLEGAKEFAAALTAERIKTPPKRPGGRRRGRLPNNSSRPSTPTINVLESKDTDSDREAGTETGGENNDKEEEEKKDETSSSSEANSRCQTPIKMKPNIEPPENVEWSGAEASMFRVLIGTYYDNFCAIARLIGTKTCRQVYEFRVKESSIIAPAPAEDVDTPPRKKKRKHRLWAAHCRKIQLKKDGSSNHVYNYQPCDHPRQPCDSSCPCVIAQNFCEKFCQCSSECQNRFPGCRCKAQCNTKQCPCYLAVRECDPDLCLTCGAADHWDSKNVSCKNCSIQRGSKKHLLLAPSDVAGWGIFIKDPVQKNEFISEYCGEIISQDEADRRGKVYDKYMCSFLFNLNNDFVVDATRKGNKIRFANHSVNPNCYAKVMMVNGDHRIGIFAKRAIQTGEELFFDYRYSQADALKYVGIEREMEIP

G9a = target: T2, G9a (Homo sapiens, UniProt Q96KQ7); experiment: Western blot of G9a protein levels in cancer cells; type: cell-based
T2 sequence (Q96KQ7 1-1210): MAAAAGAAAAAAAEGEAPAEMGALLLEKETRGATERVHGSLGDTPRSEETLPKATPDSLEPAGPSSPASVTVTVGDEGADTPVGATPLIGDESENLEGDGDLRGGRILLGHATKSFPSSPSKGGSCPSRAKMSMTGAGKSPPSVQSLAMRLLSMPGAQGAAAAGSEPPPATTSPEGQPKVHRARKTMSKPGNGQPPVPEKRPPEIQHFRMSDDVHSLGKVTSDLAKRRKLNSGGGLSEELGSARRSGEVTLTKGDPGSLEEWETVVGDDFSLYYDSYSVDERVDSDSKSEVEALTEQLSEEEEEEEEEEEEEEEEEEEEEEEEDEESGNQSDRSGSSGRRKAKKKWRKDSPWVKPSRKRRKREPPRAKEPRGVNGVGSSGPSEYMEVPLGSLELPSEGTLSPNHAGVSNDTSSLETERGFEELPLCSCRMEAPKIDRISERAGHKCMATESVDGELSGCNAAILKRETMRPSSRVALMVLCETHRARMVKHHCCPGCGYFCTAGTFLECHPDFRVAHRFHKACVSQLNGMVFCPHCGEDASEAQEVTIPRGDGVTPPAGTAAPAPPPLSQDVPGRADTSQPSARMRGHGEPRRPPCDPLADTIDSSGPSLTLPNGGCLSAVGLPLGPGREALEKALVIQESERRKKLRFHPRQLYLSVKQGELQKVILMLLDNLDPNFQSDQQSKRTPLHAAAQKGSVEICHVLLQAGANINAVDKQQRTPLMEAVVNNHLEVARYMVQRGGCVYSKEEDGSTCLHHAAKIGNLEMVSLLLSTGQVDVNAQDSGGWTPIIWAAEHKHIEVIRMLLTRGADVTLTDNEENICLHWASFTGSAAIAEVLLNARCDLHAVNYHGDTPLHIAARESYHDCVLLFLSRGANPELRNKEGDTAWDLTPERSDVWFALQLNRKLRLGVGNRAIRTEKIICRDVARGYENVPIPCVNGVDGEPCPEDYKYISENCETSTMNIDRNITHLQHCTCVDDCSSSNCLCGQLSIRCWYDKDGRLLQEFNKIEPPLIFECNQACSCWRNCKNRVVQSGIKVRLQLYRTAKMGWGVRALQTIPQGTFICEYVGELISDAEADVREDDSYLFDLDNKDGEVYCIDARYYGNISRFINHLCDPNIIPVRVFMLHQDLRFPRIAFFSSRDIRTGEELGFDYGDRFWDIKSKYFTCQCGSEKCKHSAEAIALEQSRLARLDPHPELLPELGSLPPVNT
In short: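 Cells (22Rv1, K562, H1299) were treated for 24 h at the indicated concentrations; 22Rv1 time courses were run at 3 μM. Cells were lysed in RIPA with protease inhibitors, and 10–30 μg of protein was resolved by SDS-PAGE and transferred to PVDF. Blots were probed overnight at 4 °C, with vinculin/β-actin as loading controls. Band intensity was normalised to DMSO, with n = 2 independent experiments (mean ± SD).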

Compound: COc1cc2c(NC3CCN(CCCC(=O)NCCCCCCCCCCCC(=O)N[C@H](C(=O)N4C[C@H](O)C[C@H]4C(=O)NCc4ccc(-c5scnc5C)cc4)C(C)(C)C)CC3)nc(N3CCC(F)(F)CC3)nc2cc1OCCCN1CCCC1 [Compound 10, (2S,4R)-1-((S)-2-(12-(4-(4-((2-(4,4-difluoropiperidin-1-yl)-6-methoxy-7-(3-(pyrrolidin-1-yl)propoxy)quinazolin-4-yl)amino)piperidin-1-yl)butanamido)dodecanamido)-3,3-dimethylbutanoyl)-4-hydroxy-N-(4-(4-methylthiazol-5-yl)benzyl)pyrrolidine-2-carboxamide]
- mRNA levels of G9a (G9a mRNA): did not significantly alter
- PRMT7 degradation (PRMT7 [1]): cannot induce the degradation
- cell viability of normal prostate cells (PNT2 cells): does not affect the cell viability
- inhibition of PRMT7 (PRMT7 [2]): moderately inhibited
- inhibition of 22Rv1 cell colony formation (22Rv1 cells): able to inhibit
- EZH2 degradation (EZH2): cannot induce the degradation
- G9a degradation, in words (G9a; 22Rv1 cells, 1 μM, 24 h, WB (Figure 3A)): potently induced degradation
- duration of G9a degradation effect (G9a; 22Rv1 cells, 3 μM): up to 48 h
- time at which G9a degradation was first observed (G9a; 22Rv1 cells, 3 μM): 4 h
- time to complete G9a degradation (G9a; 22Rv1 cells, 3 μM): around 24 h
- G9a degradation, in words (G9a; H1299 cells, 3 μM, 24 h, WB): degraded
- G9a degradation, in words (G9a; K562 cells, 3 μM, 24 h, WB): induced G9a and GLP degradation
- DC50 (G9a; read-out: half-maximal degradation concentration (DC50) for G9a, 22Rv1 cells, 24 h, WB): 274 ± 2 nM
